Measured values reported in ChEMBL document CHEMBL1130012 (J Med Chem, 1997).

Legend:
[1] = target: T1, Muscarinic acetylcholine receptor M1 (Rattus norvegicus, UniProt P08482); experiment: Binding affinity towards rat Muscarinic acetylcholine receptor M1 was determined
T1 sequence (P08482 whole entry): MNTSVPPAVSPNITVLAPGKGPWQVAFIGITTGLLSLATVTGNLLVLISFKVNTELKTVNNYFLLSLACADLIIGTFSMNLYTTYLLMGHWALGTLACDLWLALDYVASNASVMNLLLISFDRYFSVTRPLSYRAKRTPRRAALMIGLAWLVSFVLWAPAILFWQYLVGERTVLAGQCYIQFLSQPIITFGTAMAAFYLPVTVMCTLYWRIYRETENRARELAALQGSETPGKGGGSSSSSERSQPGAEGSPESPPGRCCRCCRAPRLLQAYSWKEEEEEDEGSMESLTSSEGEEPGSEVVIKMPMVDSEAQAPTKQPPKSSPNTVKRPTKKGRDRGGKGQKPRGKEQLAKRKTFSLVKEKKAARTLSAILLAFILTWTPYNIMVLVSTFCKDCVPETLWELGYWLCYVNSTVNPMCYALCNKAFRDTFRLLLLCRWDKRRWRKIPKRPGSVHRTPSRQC

[2] = target: Muscarinic acetylcholine receptor M3 (Rattus norvegicus) (UniProt P08483); experiment: Binding affinity towards Muscarinic acetylcholine receptor M3 was determined in rat pancreas
Sequence of Muscarinic acetylcholine receptor M3 (Rattus norvegicus) (P08483 whole entry, looked up): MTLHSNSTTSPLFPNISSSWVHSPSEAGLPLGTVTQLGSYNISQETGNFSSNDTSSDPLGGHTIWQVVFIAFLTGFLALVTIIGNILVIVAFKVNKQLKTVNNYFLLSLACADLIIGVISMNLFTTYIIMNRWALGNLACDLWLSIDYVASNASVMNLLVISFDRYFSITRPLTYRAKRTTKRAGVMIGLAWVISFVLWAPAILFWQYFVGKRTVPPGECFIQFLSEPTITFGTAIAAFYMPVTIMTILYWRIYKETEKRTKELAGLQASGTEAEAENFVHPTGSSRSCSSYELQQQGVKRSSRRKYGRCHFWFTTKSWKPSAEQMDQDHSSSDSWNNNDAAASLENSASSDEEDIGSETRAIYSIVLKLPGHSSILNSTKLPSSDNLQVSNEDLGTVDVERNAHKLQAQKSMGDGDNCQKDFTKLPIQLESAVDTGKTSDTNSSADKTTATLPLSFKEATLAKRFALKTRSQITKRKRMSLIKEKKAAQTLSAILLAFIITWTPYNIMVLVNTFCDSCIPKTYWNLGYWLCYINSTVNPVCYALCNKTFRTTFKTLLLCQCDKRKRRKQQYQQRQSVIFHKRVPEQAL

[3] = target: T2, Muscarinic acetylcholine receptor M2 (Rattus norvegicus, UniProt P10980); experiment: Binding affinity towards rat Muscarinic acetylcholine receptor M2 was determined
T2 sequence (P10980 whole entry): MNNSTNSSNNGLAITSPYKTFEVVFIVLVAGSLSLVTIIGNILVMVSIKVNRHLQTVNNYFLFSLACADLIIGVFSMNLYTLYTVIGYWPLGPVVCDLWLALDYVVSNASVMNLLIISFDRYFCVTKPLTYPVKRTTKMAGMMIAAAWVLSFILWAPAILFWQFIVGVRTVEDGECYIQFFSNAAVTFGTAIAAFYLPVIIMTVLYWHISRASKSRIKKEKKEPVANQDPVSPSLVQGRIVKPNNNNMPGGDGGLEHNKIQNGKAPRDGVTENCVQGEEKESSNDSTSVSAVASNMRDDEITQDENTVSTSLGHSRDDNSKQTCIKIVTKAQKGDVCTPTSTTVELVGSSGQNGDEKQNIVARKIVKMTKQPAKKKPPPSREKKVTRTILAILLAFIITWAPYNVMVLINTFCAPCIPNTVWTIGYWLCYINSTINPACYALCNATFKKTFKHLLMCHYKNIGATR

Rattus norvegicus [4] = experiment: The Biodistribution of the antagonistic compound along with pretreated atropine (2.5 mg/kg) in male wistar rats after 15 minutes of injection in the cortex expressed as (body weight-corrected) uptake value; Below limit of detection; type: organism-based; details: in vivo, 0.25 h
Outline: (§1)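 Same protocol, except the pretreatment was saline containing atropine (0.5 mg/0.5 mL; 2.5 mg/kg) given i.v. 1 min before tail-vein injection of the radioligand (1.85-2.78 MBq in 0.4 mL saline) into pentobarbital-anaesthetized (60 mg/kg) male Wistar rats (240 g). Tissues removed at 15 min and counted ex vivo. Uptake is body-weight-corrected DAR = (cpm/g tissue)/(cpm injected/g body weight).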

Rattus norvegicus [5] = experiment: The Biodistribution of the antagonistic compound along with pretreated atropine (2.5 mg/kg) in male wistar rats after 15 minutes of injection in the submandibular gland expressed as (body weight-corrected) uptake value; type: organism-based; details: in vivo, 0.25 h; outline: as §1
Rattus norvegicus [6] = organism: Rattus norvegicus; experiment: The Biodistribution of the antagonistic compound in male wistar rats, after 15 minutes of injection in the red blood cells expressed as (body weight-corrected) uptake value; Below limit of detection; type: organism-based; details: in vivo, 0.25 h
Rattus norvegicus [7] = organism: Rattus norvegicus; experiment: The Biodistribution of the antagonistic compound in male wistar rats, after 15 minutes of injection in the testes expressed as (body weight-corrected) uptake value; type: organism-based, Testis; details: in vivo, 0.25 h
Rattus norvegicus [8] = experiment: The Biodistribution of the antagonistic compound along with pretreated atropine (2.5 mg/kg) in male wistar rats after 15 minutes of injection in the muscle expressed as (body weight-corrected) uptake value; type: organism-based, Muscle tissue; details: in vivo, 0.25 h; outline: as §1
Rattus norvegicus [9] = organism: Rattus norvegicus; experiment: Biodistribution of compound in male wistar rats, after 15 minutes of injection in the bladder expressed as (body weight-corrected) uptake value; type: ADME, organism-based, Urinary bladder/Urine; details: in vivo, 0.25 h
Rattus norvegicus [10] = organism: Rattus norvegicus; experiment: The Biodistribution of the antagonistic compound in male wistar rats, after 15 minutes of injection in the stomach expressed as (body weight-corrected) uptake value; type: organism-based; details: in vivo, 0.25 h
Rattus norvegicus [11] = organism: Rattus norvegicus; experiment: The Biodistribution of the antagonistic compound in male wistar rats, after 15 minutes of injection in the lung expressed as (body weight-corrected) uptake value; type: organism-based; details: in vivo, 0.25 h
Rattus norvegicus [12] = organism: Rattus norvegicus; experiment: The Biodistribution of the antagonistic compound in male wistar rats, after 15 minutes of injection in the heart; type: organism-based; details: in vivo, 0.25 h
Rattus norvegicus [13] = organism: Rattus norvegicus; experiment: The Biodistribution of the antagonistic compound in male wistar rats, after 15 minutes of injection in the cortex expressed as (body weight-corrected) uptake value; Below limit of detection; type: organism-based; details: in vivo, 0.25 h
Rattus norvegicus [14] = organism: Rattus norvegicus; experiment: The Biodistribution of the antagonistic compound in male wistar rats, after 15 minutes of injection in the fat expressed as (body weight-corrected) uptake value; type: organism-based, Adipose tissue; details: in vivo, 0.25 h
Rattus norvegicus [15] = experiment: The Biodistribution of the antagonistic compound along with pretreated atropine (2.5 mg/kg) in male wistar rats after 15 minutes of injection in the stomach expressed as (body weight-corrected) uptake value; type: organism-based; details: in vivo, 0.25 h; outline: as §1
Rattus norvegicus [16] = experiment: The Biodistribution of the antagonistic compound along with pretreated atropine (2.5 mg/kg) in male wistar rats after 15 minutes of injection in the plasma expressed as (body weight-corrected) uptake value; type: organism-based; details: in vivo, 0.25 h; outline: as §1
Rattus norvegicus [17] = experiment: The Biodistribution of the antagonistic compound along with pretreated atropine (2.5 mg/kg) in male wistar rats after 15 minutes of injection in the red blood cells; Below limit of detection expressed as (body weight-corrected) uptake value; type: organism-based; details: in vivo, 0.25 h; outline: as §1
Rattus norvegicus [18] = organism: Rattus norvegicus; experiment: The Biodistribution of the antagonistic compound in male wistar rats, after 15 minutes of injection in the trachea expressed as (body weight-corrected) uptake value; type: organism-based; details: in vivo, 0.25 h
Rattus norvegicus [19] = experiment: The Biodistribution of the antagonistic compound along with pretreated atropine (2.5 mg/kg) in male wistar rats after 15 minutes of injection in the liver expressed as (body weight-corrected) uptake value; type: organism-based; details: in vivo, 0.25 h; outline: as §1
Rattus norvegicus [20] = organism: Rattus norvegicus; experiment: The Biodistribution of the antagonistic compound in male wistar rats, after 15 minutes of injection in the cerebellum expressed as (body weight-corrected) uptake value; Below limit of detection; type: organism-based; details: in vivo, 0.25 h
Rattus norvegicus [21] = experiment: The Biodistribution of the antagonistic compound along with pretreated atropine (2.5 mg/kg) in male wistar rats after 15 minutes of injection in the bladder; type: organism-based, Urinary bladder/Urine; details: in vivo, 0.25 h; outline: as §1
Rattus norvegicus [22] = organism: Rattus norvegicus; experiment: The Biodistribution of the antagonistic compound in male wistar rats, after 15 minutes of injection in the kidney expressed as (body weight-corrected) uptake value; type: organism-based; details: in vivo, 0.25 h
Rattus norvegicus [23] = organism: Rattus norvegicus; experiment: The Biodistribution of the antagonistic compound in male wistar rats, after 15 minutes of injection in the spleen expressed as (body weight-corrected) uptake value; type: organism-based; details: in vivo, 0.25 h
Rattus norvegicus [24] = experiment: The Biodistribution of the antagonistic compound along with pretreated atropine (2.5 mg/kg) in male wistar rats after 15 minutes of injection in the heart expressed as (body weight-corrected) uptake value; type: organism-based; details: in vivo, 0.25 h; outline: as §1
Rattus norvegicus [25] = organism: Rattus norvegicus; experiment: The Biodistribution of the antagonistic compound in male wistar rats, after 15 minutes of injection in the plasma expressed as (body weight-corrected) uptake value; type: organism-based; details: in vivo, 0.25 h
Rattus norvegicus [26] = experiment: The Biodistribution of the antagonistic compound along with pretreated atropine (2.5 mg/kg) in male wistar rats after 15 minutes of injection in the spleen; type: organism-based; details: in vivo, 0.25 h; outline: as §1
Rattus norvegicus [27] = organism: Rattus norvegicus; experiment: The Biodistribution of the antagonistic compound in male wistar rats, after 15 minutes of injection in the intestine expressed as (body weight-corrected) uptake value; type: organism-based; details: in vivo, 0.25 h
Rattus norvegicus [28] = experiment: The Biodistribution of the antagonistic compound along with pretreated atropine (2.5 mg/kg) in male wistar rats after 15 minutes of injection in the kidney expressed as (body weight-corrected) uptake value; type: organism-based; details: in vivo, 0.25 h; outline: as §1
Rattus norvegicus [29] = organism: Rattus norvegicus; experiment: The Biodistribution of the antagonistic compound in male wistar rats, after 15 minutes of injection in the muscle expressed as (body weight-corrected) uptake value; type: organism-based, Muscle tissue; details: in vivo, 0.25 h
Rattus norvegicus [30] = organism: Rattus norvegicus; experiment: The Biodistribution of the antagonistic compound in male wistar rats, after 15 minutes of injection in the pancreas expressed as (body weight-corrected) uptake value; type: organism-based; details: in vivo, 0.25 h
Rattus norvegicus [31] = experiment: The Biodistribution of the antagonistic compound along with pretreated atropine (2.5 mg/kg) in male wistar rats after 15 minutes of injection in the lung expressed as (body weight-corrected) uptake value; type: organism-based; details: in vivo, 0.25 h; outline: as §1
Rattus norvegicus [32] = experiment: The Biodistribution of the antagonistic compound along with pretreated atropine (2.5 mg/kg) in male wistar rats after 15 minutes of injection in the trachea expressed as (body weight-corrected) uptake value; type: organism-based; details: in vivo, 0.25 h; outline: as §1
Rattus norvegicus [33] = experiment: The Biodistribution of the antagonistic compound along with pretreated atropine (2.5 mg/kg) in male wistar rats after 15 minutes of injection in the fat expressed as (body weight-corrected) uptake value; type: organism-based, Adipose tissue; details: in vivo, 0.25 h; outline: as §1
Rattus norvegicus [34] = organism: Rattus norvegicus; experiment: The Biodistribution of the antagonistic compound in male wistar rats, after 15 minutes of injection in the submandibular gland expressed as (body weight-corrected) uptake value; type: organism-based; details: in vivo, 0.25 h
Rattus norvegicus [35] = experiment: The Biodistribution of the antagonistic compound along with pretreated atropine (2.5 mg/kg) in male wistar rats after 15 minutes of injection in the testes expressed as (body weight-corrected) uptake value; type: organism-based, Testis; details: in vivo, 0.25 h; outline: as §1
Rattus norvegicus [36] = experiment: The Biodistribution of the antagonistic compound along with pretreated atropine (2.5 mg/kg) in male wistar rats after 15 minutes of injection in the cerebellum; Below limit of detection; type: organism-based; details: in vivo, 0.25 h; outline: as §1
Rattus norvegicus [37] = organism: Rattus norvegicus; experiment: The Biodistribution of the antagonistic compound in male wistar rats, after 15 minutes of injection in the liver expressed as (body weight-corrected) uptake value; type: organism-based; details: in vivo, 0.25 h
Rattus norvegicus [38] = experiment: The Biodistribution of the antagonistic compound along with pretreated atropine (2.5 mg/kg) in male wistar rats after 15 minutes of injection in the pancreas expressed as (body weight-corrected) uptake value; type: organism-based; details: in vivo, 0.25 h; outline: as §1
Rattus norvegicus [39] = experiment: The Biodistribution of the antagonistic compound along with pretreated atropine (2.5 mg/kg) in male wistar rats after 15 minutes of injection in the intestine expressed as (body weight-corrected) uptake value; type: organism-based; details: in vivo, 0.25 h; outline: as §1

C[N+]12CCC(CC1)[C@@H](OC(=O)C(O)(c1ccccc1)c1ccccc1)C2
Ki [1]: 130 pM | Ki [2]: 650 pM | Ki [3]: 430 pM

C[N+]1(C)CCC(OC(=O)C(O)(c2ccccc2)C2CCCCC2)CC1.[I-] (racemic)
Uptake value (Rattus norvegicus [4]): Not Active | Uptake value (Rattus norvegicus [5]): 0.2 | Uptake value (Rattus norvegicus [6]): Not Active | Uptake value (Rattus norvegicus [7]): 0.07 | Uptake value (Rattus norvegicus [8]): 0.07 | Uptake value (Rattus norvegicus [9]): 4.71 | Uptake value (Rattus norvegicus [10]): 1.62 | Uptake value (Rattus norvegicus [11]): 0.67 | Uptake value (Rattus norvegicus [12]): 8.45 | Uptake value (Rattus norvegicus [13]): Not Active | Uptake value (Rattus norvegicus [14]): 0.5 | Uptake value (Rattus norvegicus [15]): 0.45 | Uptake value (Rattus norvegicus [16]): 0.13 | Uptake value (Rattus norvegicus [17]): Not Active | Uptake value (Rattus norvegicus [18]): 0.54 | Uptake value (Rattus norvegicus [19]): 8.1 | Uptake value (Rattus norvegicus [20]): Not Active | Uptake value (Rattus norvegicus [21]): 9.72 | Uptake value (Rattus norvegicus [22]): 2.48 | Uptake value (Rattus norvegicus [23]): 0.97 | Uptake value (Rattus norvegicus [24]): 0.16 | Uptake value (Rattus norvegicus [25]): 0.14 | Uptake value (Rattus norvegicus [26]): 0.18 | Uptake value (Rattus norvegicus [27]): 3.39 | Uptake value (Rattus norvegicus [28]): 1.49 | Uptake value (Rattus norvegicus [29]): 0.08 | Uptake value (Rattus norvegicus [30]): 1.97 | Uptake value (Rattus norvegicus [31]): 0.14 | Uptake value (Rattus norvegicus [32]): 0.24 | Uptake value (Rattus norvegicus [33]): 0.23 | Uptake value (Rattus norvegicus [34]): 1.68 | Uptake value (Rattus norvegicus [35]): 0.11 | Uptake value (Rattus norvegicus [36]): Not Active | Uptake value (Rattus norvegicus [37]): 6.27 | Uptake value (Rattus norvegicus [38]): 0.34 | Uptake value (Rattus norvegicus [39]): 1.1
